MsrA act: bovine methionine sulfoxide reductase A activation; activation, % at 10.6 µM; hit rate 0.3% among 360,000; purified bovine MsrA, absorbance read-out; in the data active means activation above about 7.5%
beta cell repl: induces beta-cell replication in MIN6 cells; MIN6 cells proliferation, ATPlite luminescence, 48 h; cells starved in 0.2% serum; 100% = growth in 10% serum; proliferation, % at 10 µM; hit rate 0.29% among 330,000;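 active means compounds whose signal lies at least 3.5 SD above the mean of all wells on their plate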
SKN-1 block: inhibitors of C. elegans SKN-1; hit rate 0.49% among 360,000; C. elegans VP596 Pgst-4::GFP/RFP ratio, acrylamide-induced, 24 h; inhibition, % at 21.8 µM;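 active means interference check ratio from 0.5 to 1.5 plus GFP to RFP signal ratio inhibition reaching or exceeding a fixed threshold, cut at about 30% in these data, passing the limit was not always enough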
MT1-MMP act inh: blocks activation of human MT1-MMP; HT1080 RFP-PRO-GFP cells, GFP/RFP ratio fluorescence, overnight; percent of plate control window, DMSO zero; hit rate 0.061% among 360,000; GFP/RFP ratio change, % at 20 µM; AID 651647;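 active means GFP/RFP ratio change of at least 30% with cell ATP level not reduced by more than half and red fluorescence within 50% of control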
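Assay system: HT1080 RFP-PRO-GFP cells | Dosing: 20 µM single dose, 1% DMSO | Incubation: Cells overnight before dosing, compound overnight, 37 °C, 5% CO2 | Evaluation: GFP/RFP fluorescence ratio | Control set: DMSO-only wells and HT1080 RFP-L50D-GFP cell wells as references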
MsrA inh: bovine MsrA inhibition | purified bovine MsrA, absorbance read-out | inhibition, % at 15.5 µM | hit rate 0.75% among 360,000 | AID 651718
DAGLB inh: blocks human DAGLB lipase activity; Q8NCG7; HEK293T DAGLB membrane lysate, EnzChek fluorogenic substrate; inhibition, % at 5.17 µM; hit rate 0.059% among 340,000; in the data active means inhibition above about 34%
Target sequence (Q8NCG7 whole entry, looked up): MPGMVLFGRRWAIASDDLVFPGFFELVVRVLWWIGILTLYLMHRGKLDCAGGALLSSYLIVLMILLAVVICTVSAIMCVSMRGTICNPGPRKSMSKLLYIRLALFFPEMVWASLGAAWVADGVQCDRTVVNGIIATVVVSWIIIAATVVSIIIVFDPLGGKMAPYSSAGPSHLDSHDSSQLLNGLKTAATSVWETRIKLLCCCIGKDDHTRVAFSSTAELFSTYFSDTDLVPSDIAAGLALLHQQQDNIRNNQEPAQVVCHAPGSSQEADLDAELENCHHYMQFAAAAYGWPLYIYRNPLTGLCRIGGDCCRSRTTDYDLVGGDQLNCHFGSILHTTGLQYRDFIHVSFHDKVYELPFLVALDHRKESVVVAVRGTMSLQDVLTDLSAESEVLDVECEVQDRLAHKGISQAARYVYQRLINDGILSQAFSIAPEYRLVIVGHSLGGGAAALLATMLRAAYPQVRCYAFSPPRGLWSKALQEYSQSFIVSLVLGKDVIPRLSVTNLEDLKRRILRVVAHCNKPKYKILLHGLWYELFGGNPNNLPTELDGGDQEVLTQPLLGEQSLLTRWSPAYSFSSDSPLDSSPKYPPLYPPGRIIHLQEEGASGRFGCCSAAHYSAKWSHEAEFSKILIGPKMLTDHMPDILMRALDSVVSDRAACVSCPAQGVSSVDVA
MsrA inh confirm: bovine MsrA inhibition, confirmed; shares compounds with MsrA inh; purified bovine MsrA, absorbance read-out; AID 651822; hit rate 41% among 2,300; inhibition, % at 15.5 µM;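 further: coupled to thioredoxin reductase with NADPH and selenocystamine and DMSO as substrate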
Large screens that a line does not name were inactive (follow-up assays come after a bar, where shown). Only some compounds are listed: those with a hit (about 1.8% of all), similar ones and a draw of the others. Unless noted, no stated cut-off is given here; in the data, active means inhibition above about 4.5%; inactive means the rest.

COc1cc(-c2ccc(Nc3ccccc3C(=O)O)c(OC)c2)ccc1Nc1ccccc1C(=O)O	MsrA inh 4.9 | MsrA inh confirm 5.3
CCN(CC)C(=O)c1ncn2c1C(=O)N[C@H](C)C2	none (no result: MsrA act, beta cell repl, SKN-1 block, MT1-MMP act inh, DAGLB inh)
Cc1ccccc1-c1cc2c(nn1)-c1ccccc1C2=O	MsrA inh 5.9 | MsrA inh confirm inactive
N#C/C(=C/c1ccc(Br)o1)C(N)=O	MsrA inh 4.7 | MsrA inh confirm 5.5
Cc1ccc(S(=O)(=O)Nc2nc3c(s2)C(=O)CC(C)(C)C3)cc1	MsrA inh 6.7 | MsrA inh confirm inactive
CCOC(=O)C1=C(C)NC2=C(C(=O)CCC2)C1c1cn(Cc2ccc(Cl)cc2Cl)nc1-c1ccccc1 (stereo not drawn)	MsrA inh 4.7 | MsrA inh confirm inactive
O=C(CC1SC2=NCCN2C1=O)Nc1ccc(Br)cc1 (stereo not drawn)	none
COc1ccc(NC2=NC(=S)N(c3ccccc3C)C23CCCCC3)cc1	none
O=S1(=O)C=C(Sc2ccc(Cl)cc2)c2ccccc2C1Cc1ccc(F)cc1 (stereo not drawn)	none (no result: MsrA act, beta cell repl, SKN-1 block, MT1-MMP act inh, DAGLB inh)
C/C(=N\Nc1ccc(C(=O)O)cc1)c1ccc(-n2ccnc2)cc1	MsrA inh 6.5 | MsrA inh confirm 4.5
CCN1CCN(c2nn3c(=O)c4ccccc4nc3c3ccccc23)CC1	none
COC(=O)C1=C(C)N(C)C(=NCc2cccc(C(F)(F)F)c2)NC1c1ccccc1C(F)(F)F (stereo not drawn)	none (no result: MsrA act, beta cell repl, SKN-1 block, MT1-MMP act inh, DAGLB inh)
C=CCN1C(=O)C(CC(=O)O)SC1=Nc1ccc(C(=O)O)cc1 (stereo not drawn)	none
Cc1ccc(C2(c3ccccc3)NC(=O)N(CC(=O)N(C)C3CCS(=O)(=O)C3)C2=O)cc1C (stereo not drawn)	none
C=CCN1C(=O)C(CC(=O)O)S/C1=N/N=C/c1ccc(N(CC)CC)cc1 (stereo not drawn)	MsrA inh 5.0 | MsrA inh confirm inactive
Cc1ccc(CSc2nc3c(c(N(C)C)n2)CCCC3)cc1	none
COc1cc(/C=N/NC(=O)c2cc(-c3ccco3)nc3ccccc23)cc(OC)c1O	MsrA inh 4.7 | MsrA inh confirm inactive
COC(=O)c1ccc2nc(-c3ccc(Cl)cc3)c(Cc3ccccc3)n2c1	none (no result: MsrA act, beta cell repl, SKN-1 block, MT1-MMP act inh, DAGLB inh)
O=C(C1CCN(S(=O)(=O)c2ccccc2)CC1)N1CCc2ccccc21	none
Nc1ncnc(N)c1N=Nc1ccccc1	none
CCOc1cc(/C=N/NC(=O)C(=O)NCc2cccnc2)ccc1O	MsrA inh 5.7 | MsrA inh confirm inactive
COCCCC1CCN(C(=O)C2CCC(=O)N(CCc3cccc(F)c3)C2)CC1 (stereo not drawn)	none
COc1cc(/C=N/n2c(C)nc3ccccc3c2=O)ccc1O	MsrA inh 5.4 | MsrA inh confirm inactive
COc1ccc(C(=O)NCC(C)(C)N2CCOCC2)cc1S(=O)(=O)NCc1ccc(Cl)cc1	none (no result: beta cell repl)
Nc1ncnc(NCc2ccccc2)c1[N+](=O)[O-]	MsrA inh 4.9 | MsrA inh confirm inactive
CN1CCN(C(=O)c2cc3c(=O)n4ccccc4nc3s2)CC1	none
CNC(=O)c1c(O)c2cccc3c2n(c1=O)CC3	none
CCOc1cc(/C=N/NC(=O)c2ccc(NC(=O)C3CC3)cc2)ccc1O	MsrA inh 5.3 | MsrA inh confirm inactive
COc1ccc(-c2cc(C(=O)N/N=C/c3ccc4c(c3)OCO4)c3ccccc3n2)c(OC)c1	MsrA inh 5.8 | MsrA inh confirm inactive
N#Cc1c(SCC(=O)Nc2nccs2)sc2c(O)cc(=O)[nH]c12	MsrA inh 4.9 | MsrA inh confirm inactive
CCN1C(=O)/C(=C2/C=Cc3ccccc3N2C)OC1=S	none
O=C(COc1ccccc1[N+](=O)[O-])Nc1cccc(Cl)c1N1CCOCC1	MsrA inh 5.9 | MsrA inh confirm inactive
COc1ccc(C=C2SC(=S)NC2=O)c(OC)c1OC	MsrA inh 4.8 (no result: beta cell repl) | MsrA inh confirm inactive
COc1cc2c(c(OC)c1OC)CCc1cnoc1-2	none
CN(CCOc1ccc(Cl)cc1)C(=O)c1cccc(S(=O)(=O)N2CCN(c3ccc(F)cc3)CC2)c1	none (no result: beta cell repl, MsrA inh)
COc1ccc(C(=O)N2CCN(c3cnn(-c4ccccc4)c(=O)c3Cl)CC2)cc1	MsrA inh 4.7 | MsrA inh confirm inactive
CCOC(=O)N(C)C[C@H]1OCc2cn(nn2)CCCC(=O)N([C@@H](C)CO)C[C@@H]1C	none (no result: MsrA act, beta cell repl, SKN-1 block, MT1-MMP act inh, DAGLB inh)
CCCC(=O)Nc1nc2ccc(OCC)cc2s1	none
COc1cc(/C=N/NC2=NS(=O)(=O)c3ccccc32)cc(OC)c1OC	MsrA inh 5.5 | MsrA inh confirm 4.6
CC12C=CC(C)(C3C(=O)NC(=O)C31)C1C3C(=O)NC(=O)C3C12 (stereo not drawn)	none (no result: MsrA act, beta cell repl, SKN-1 block, MT1-MMP act inh, DAGLB inh)
O=C(Nc1ccc(C(=O)O)cc1)/C(=C\c1ccco1)NC(=O)c1ccco1	MsrA inh 4.8 | MsrA inh confirm 4.9
O=C(N/N=C/c1ccc[nH]1)c1cc(-c2cccs2)nc2ccccc12	MsrA inh 4.9 | MsrA inh confirm inactive
CCOC(=O)c1cc2ccc3ccccc3c2oc1=O	MsrA inh 15 | MsrA inh confirm 10
O=C(O)c1cccc2c1-c1c(cccc1[N+](=O)[O-])C2	MsrA inh 5.9 (no result: beta cell repl) | MsrA inh confirm inactive
Cc1noc(NS(=O)(=O)c2ccc(NC(=O)c3cnc4n(c3=O)CCS4)cc2)c1C	MsrA inh 6.9 | MsrA inh confirm 4.6
COc1cc(C2C(C#N)=C(C)NC3=C2C(=O)CC(C)(C)C3)cc(OC)c1O (stereo not drawn)	none
Oc1ccc(/C=N/N=C/c2ccc(O)c(O)c2)cc1O	MsrA inh 4.7 | MsrA inh confirm 6.4
COc1ccc(/C=C/C(=O)OCC(=O)Nc2ccc(S(N)(=O)=O)cc2)cc1OC	MsrA inh 4.8 | MsrA inh confirm inactive
CC(C)C1=CC2C3C(C(C(C)C)=CC(=O)[C@@]3(C)O)C1C(=O)C2(C)O (stereo partly drawn)	none (no result: MsrA act, beta cell repl, SKN-1 block, MT1-MMP act inh, DAGLB inh)
CCn1cc(CCC(=O)Nc2ccc(Oc3cccnc3)cc2)c2ccccc21	none (no result: MsrA act, beta cell repl, SKN-1 block, MT1-MMP act inh, DAGLB inh)
CCOc1ccc(/C=C/C(=O)Nc2ccc(C(N)=O)cc2)cc1OC	none
COc1ccc(/C=C/C(=O)Nc2ccncc2)cc1OC	MsrA inh 5.8 | MsrA inh confirm inactive
CN[C@H]1C[C@@H](c2ccccc2Br)N(C(C)=O)C[C@H]1CO	none (no result: MsrA act, beta cell repl, SKN-1 block, MT1-MMP act inh, DAGLB inh)
Oc1ccccc1C=NNc1nc2ccccc2s1	none (no result: beta cell repl)
CCCCc1cc(=O)oc2c(CN(C)C)c(O)c(Cl)cc12	MsrA inh 5.0 | MsrA inh confirm inactive
Cc1cc(C(=O)N/N=C/c2ccc[nH]2)n[nH]1	MsrA inh 5.3 | MsrA inh confirm inactive
O=C(N/N=C/c1ccc[nH]1)c1ccc(O)cc1	MsrA inh 5.3 | MsrA inh confirm inactive
COc1ccc(NC(=O)c2sc3nc(N4CCCC4)c4c(c3c2N)CC(C)(C)OC4)cc1	MsrA inh 5.3 | MsrA inh confirm inactive
COc1ccc(C(=NNc2ccccc2C(=O)O)c2ccc(OC)cc2)cc1	MsrA inh 5.1 | MsrA inh confirm inactive
COc1ccc(/C=C/C(=O)NC(=S)NNC(=O)c2cccnc2)cc1OC	MsrA inh 5.6 | MsrA inh confirm 5.6
O=c1oc2c(-c3ccc([N+](=O)[O-])cc3)cc(O)cc2s1	MsrA inh 7.5 | MsrA inh confirm inactive
CCOC(=O)C(=O)N(C)c1c(CC)nc2c(OCc3cccc(Cl)c3)cccn12	none (no result: beta cell repl, DAGLB inh)

Screens (PubChem BioAssay)
